The sample as a whole holds a higher share of hits than the screen did.
XBP1 UPR activ – activators of adaptive arm of unfolded protein response (XBP1). CHO-XBP1 luciferase reporter, IRE1-XBP1 UPR activation, luminescence; percent of tunicamycin response, DMSO as zero. activation, % at 20 µM. 0.33% of 330,000 active. AID 463104;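 active = versus positive control, 20 µM dose yields 30% or more activation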;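 also: 100% = tunicamycin at 10 µg/mL and 0% = DMSO only wells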
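assay system = CHO-XBP1 luciferase reporter cells | amount = 1000 cells/well | buffer or medium = F12 plus 10% FBS | compound dosing = single point, 20 µM final compound, 1% DMSO | incubation = 16-18 h cell attachment at 37 °C, then 6 h compound exposure | detection = Steady-Glo luminescence read | controls = tunicamycin 10 µg/mL and vehicle-only wells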
PvdQ inh – P. aeruginosa PvdQ acylase inhibition. purified PvdQ acylase, fluorescence plate reader. inhibition, % at 10 µM. 0.063% of 340,000 active. AID 488965; in the data active = inhibition above about 30%, passing the limit was not always enough;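 also: 0% = vehicle neutral wells and 100% = reference inhibitor wells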
CHOP inh – blocks CHOP induction under ER stress; CHO-K1 CHOP-promoter luciferase, tunicamycin-induced, 15-18 h; inhibition, % at 10 µM; 3.8% of 220,000 active;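 active = compounds that reduced the stress-induced luciferase reporter signal by more than about 70% of percent inhibition, limit read from the data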;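 also: 0% = tunicamycin plus vehicle and 100% = wells without tunicamycin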
CHOP UPR activ – activators of apoptotic arm of unfolded protein response (CHOP); 0.34% of 330,000 active; CHO-CHOP luciferase reporter, UPR activation, luminescence; percent of tunicamycin response over DMSO baseline; AID 449763; activation, % at 10 µM;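 active = at 10 µM dose, activation of 40% or more, normalized to positive control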;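 also: 100% = tunicamycin at 10 µg/mL and 0% = DMSO alone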
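Material: CHO-CHOP cells, stable luciferase reporter of PERK-eIF2a-CHOP signalling; quantity: 500 reporter cells seeded per well; buffer or medium: F12 medium containing 10% fetal bovine serum; compound: one dose, 10 µM in 0.5% DMSO; incubation: 6 h compound treatment, 37 °C; measured by: Steady-Glo luciferase luminescence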
CHOP confirm – confirmation of CHOP induction inhibitors | shares compounds with CHOP inh | CHO-CHOP promoter luciferase reporter, tunicamycin-induced, luminescence | inhibition, % at 10 µM | 45% of 2,100 active | AID 504437;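 active = mean of three repeat readings of reporter signal inhibition above a set limit, cut at about 70% in these data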;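 also: 0% = tunicamycin plus vehicle and 100% = wells lacking tunicamycin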
Active calls of the source: *; . = no result shown.

SMILES	XBP1 UPR activ	PvdQ inh	CHOP inh	CHOP UPR activ	CHOP confirm
Cc1cc2ncn(/N=C/c3ccc4c(c3)OCO4)c2cc1C	3.5	-4.5	96.3*	-0.5	66.5
N#C/C(=C/c1ccc(N2CCCCCC2)o1)c1cccc(F)c1	2.5	-8.8	104.0*	12.5	27.5
CC(=C1SC(=S)NC1=O)c1ccccc1	.	5.5	.	.	.
FC(F)(F)c1cccc(NC(=S)NCC2COc3ccccc3O2)c1 (centres undefined)	0.1	3.3	103.4*	-0.7	2.0
CCCCC(=O)Nc1ccc(Br)cn1	3.5	-2.9	-5.7	5.6	.
CC[C@@]1(C(=O)OC)N[C@H](CN(C)C(=O)C2CCCCC2)[C@@H]2C(=O)N(Cc3ccccc3)C(=O)[C@@H]21	-1.4	7.6	.	0.5	.
O=C(O)CCS(=O)(=O)c1nc(-c2cccs2)cc(C(F)(F)F)n1	-0.7	17.7	-42.4	1.9	.
O=C(COc1ccc(Cl)cc1)Nc1ccccc1C(=O)NCc1ccco1	4.4	1.6	97.0*	5.8	-8.0
CCn1cc(Cl)c(C(=O)N2N=C(c3ccc4ccccc4c3)CC2c2ccccc2O)n1 (centres undefined)	8.9	-8.4	96.7*	4.2	61.3
COc1ccccc1C(=O)C1CCCN(C(=O)c2ccccn2)C1 (centres undefined)	2.1	-0.2	18.6	2.3	.
COC(=O)c1ccc2nc(-c3ccc4c(c3)OCO4)cn2c1	-6.2	-11.4	26.2	-6.6	.
CC(C)(C)c1ccc(C(=O)NC(=S)NNC(=O)c2cccs2)cc1	.	8.2	107.4*	.	133.7*
CNC(=O)/C(C#N)=C/c1cn(CC(=O)NCc2ccco2)c2ccccc12	-2.3	-7.9	24.2	0.0	.
COc1ccccc1C(=O)Oc1ccccc1C(=O)Nc1ccccc1	1.1	-10.7	30.6	2.9	.
CC1(c2ccccc2)CC(C)(C)N2C(=O)/C(=C3\SC(=S)NC3=O)c3cccc1c32 (centres undefined)	.	-5.2	97.2*	.	81.6*
COCCn1cnc2c(c1=O)c1nc3ccccc3nc1n2/N=C/c1cccc(OC)c1	12.3	-18.9	101.3*	0.9	107.0*
CC(C)OC(=O)n1c(=S)oc2ccccc21	-3.9	-2.1	49.2	-1.7	.
CC1CCCN(C(=S)SCC(=O)c2cc(Br)cc(Br)c2O)C1 (centres undefined)	3.2	-4.9	10.0	0.4	.
CC1CCN(c2nc3ccc(C(=O)O)cc3s2)CC1	-15.9	-0.8	96.7*	-11.4	108.4*
COc1ccc(N2CCN(Cc3cc(=O)oc4cc(C)c(Cl)cc34)CC2)cc1	6.3	-7.9	96.1*	3.8	37.1
CCc1ccc(NC(=O)Cc2c(C(=O)O)n(C)c3ccccc23)cc1	0.0	-27.6	25.0	1.1	.
O=C(O)c1ccc(-c2nc(-c3ccccc3)c(-c3cccs3)[nH]2)cc1	-2.3	-12.4	5.2	-0.7	.
Cc1ccc(NC(=O)CSc2nc3ccccc3c(=O)n2CCCN2CCCCC2)cc1Cl	4.5	2.6	8.0	2.0	.
COc1ccc(N(CC(C)C)S(=O)(=O)c2nnc(NC(=O)CC(C)C)s2)cc1	0.8	-18.4	.	-1.2	.
O=C(CNC(=S)N(Cc1ccccc1)Cc1ccccc1F)NCc1ccccc1	0.6	-4.1	46.7	0.7	.
SMILES	XBP1 UPR activ	PvdQ inh	CHOP inh	CHOP UPR activ	CHOP confirm
Cc1ccc(OCC(=O)N2CCN(c3nnc(-c4ccc(C)cc4)c4ccccc34)CC2)cc1	-2.1	-14.8	97.4*	2.7	74.6*
O=C(c1ccc(Cl)cc1Cl)c1ncc(C(F)(F)F)cc1Cl	0.8	-5.7	67.8	0.7	.
S=C(Nc1ccc(Cl)c(Cl)c1)NC1CCN(Cc2ccccc2)CC1	13.9	-19.0	105.4*	2.6	37.4
Cc1occc1C(=O)Nc1sc2c(c1C(N)=O)CCCCC2	5.3	1.9	96.2*	3.3	10.6
O=S(=O)(Nc1cc(Sc2cccc3cccnc23)c(O)c2ccccc12)c1ccc(F)cc1	.	.	106.9*	.	107.7*
Cc1sc(-c2ccncc2)nc1OC(=O)c1cc(Cl)cc(Cl)c1	21.1	-1.0	104.2*	9.8	63.4
O=S(=O)(NCC(Nc1ccccc1)c1ccccc1)c1ccc(Cl)cc1 (centres undefined)	-2.4	-5.5	101.6*	0.3	32.8
O=C(NNC1CC(=O)N(c2ccc(Br)cc2)C1=O)c1ccccn1 (centres undefined)	-2.3	16.9	4.7	1.3	.
CC(C)(C)c1ccc(-c2noc(CCC(N)=O)n2)cc1	-4.6	-6.5	100.5*	-8.8	113.0*

Bioassay records (PubChem)
